Results taken from ChEMBL document CHEMBL4024713, “Novel aryl piperazines for alleviation of 'andropause' associated prostatic disorders and depression” (Eur J Med Chem, 2017).
Active and inactive are the calls of the source. The rule behind the calls is not given here.

Columns and labels:
[1] = tested on: LNCaP; experiment: Cytotoxicity against human LNCAP cells after 24 hrs by MTT assay; format: functional, cell-based
[2] = tested on: Rattus norvegicus; experiment: Anti-androgenic activity in citral-induced prostatic hyperplasia Sprague-Dawley rat model assessed as prostate weight at 10 mg/kg, po administered once daily coadministered with citral for 21 days measured 24 hrs last post dose (reference value: 100%); format: functional
Method in brief: (§1)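 Adult male Sprague-Dawley rats (250-280 g, n = 5), citral 100 mg/kg orally once daily for 28 days. From day 8, compound or flutamide at 10 mg/kg orally once daily for the remaining 21 days. Prostate weight is expressed relative to the citral group (100%). Prostates fixed in 10% formalin; 5 μ sections stained with H&E, examined by light microscopy.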

[3] = tested on: PC-3; experiment: Cytotoxicity against human PC3 cells after 24 hrs by MTT assay; format: functional, cell-based; settings: PC-3, 24 h
[4] = tested on: DU-145; experiment: Cytotoxicity against human DU145 cells after 24 hrs by MTT assay; format: functional, cell-based; settings: DU-145, 24 h
[5] = tested on: Rattus norvegicus; experiment: Toxicity in citral-induced prostatic hyperplasia Sprague-Dawley rat model assessed as effect on seminal vesicle weight at 10 mg/kg, po administered once daily coadministered with citral for 21 days measured 24 hrs last post dose; format: organism-based; settings: in vivo
[6] = tested on: Rattus norvegicus; experiment: Toxicity in citral-induced prostatic hyperplasia Sprague-Dawley rat model assessed as effect on testis weight at 10 mg/kg, po administered once daily coadministered with citral for 21 days measured 24 hrs last post dose; format: organism-based; settings: in vivo
[7] = tested on: Rattus norvegicus; experiment: Toxicity in citral-induced prostatic hyperplasia Sprague-Dawley rat model assessed as effect on epididymis weight at 10 mg/kg, po administered once daily coadministered with citral for 21 days measured 24 hrs last post dose; format: organism-based; settings: in vivo
[8] = tested on: Rattus norvegicus; experiment: Anti-androgenic activity in citral-induced prostatic hyperplasia Sprague-Dawley rat model assessed increase in distinction between stromal and acinar compartments at 10 mg/kg, po administered once daily coadministered with citral for 21 days measured 24 hrs last post dose by hematoxyline and eosin stainig based light microscopic analysis; format: functional, organism-based; method in brief: as §1
[9] = tested on: Mus musculus; experiment: Anti-depressant like activity in Swiss albino mouse assessed as reduction in immobility time at 20 mg/kg, po administered 60 mins prior to test measured for 5 mins by forced swim test relative to control; format: functional; design: scale not given: the % may be the effect or the level left
Method in brief: (§2)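 Male Swiss albino mice (20-25 g); compound 20 mg/kg, imipramine 60 mg/kg or fluoxetine 20 mg/kg given orally in 1% gum acacia (10 mL/kg). After 60 min: 15 min pre-swim in a water cylinder (10 cm depth, 25 ± 1 °C), then retest at 24 h. Immobility recorded for 5 min after 1 min acclimatization; N = 7-9, mean ± SEM, unpaired t-test.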

[10] = tested on: Mus musculus; experiment: Anti-depressant like activity in Swiss albino mouse assessed as reduction in immobility time at 20 mg/kg, po measured for 5 mins by tail suspension test; format: functional, organism-based
Method in brief: (§3)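 Male Swiss albino mice dosed orally in 1% gum acacia; imipramine as standard. Each mouse suspended by the tail with tape to a horizontal bar 60 cm above the table. Immobility (no limb or body movement other than respiration) recorded for 5 min after 1 min acclimatization; N = 5.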

[11] = tested on: Mus musculus; experiment: Toxicity in Swiss albino mouse assessed as effect on locomotor activity at 20 mg/kg, po measured at 5 mins interval for 90 mins by open field test; format: organism-based; settings: in vivo
Method in brief: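 Male Swiss albino mice in an activity chamber, infrared beam-break counting over 24 intervals of 5 min (120 min). Oral dosing after the 6th interval; six animals per group.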

[12] = tested on: Mus musculus; experiment: Toxicity in Swiss albino mouse assessed as latency time to fall at 20 mg/kg, po measured at 1 hr interval for 4 hrs by rotarod test; format: organism-based; settings: in vivo
Method in brief: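 Mice trained on the rotarod (5 to 10 rpm), 2 min trials, 3 per day for two days. On day 3, tested before oral dosing and at 1, 2, 3 and 4 h after, recording latency to fall.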

[13] = tested on: Mus musculus; experiment: Anti-depressant like activity in Swiss albino mouse assessed as reduction in immobility time at 60 mg/kg, po administered 60 mins prior to test measured for 5 mins by forced swim test relative to control; format: functional; design: scale not given: the % may be the effect or the level left; method in brief: as §2
[14] = tested on: Mus musculus; experiment: Anti-depressant like activity in Swiss albino mouse assessed as reduction in immobility time at 60 mg/kg, po measured for 5 mins by tail suspension test; format: functional, organism-based; method in brief: as §3
[15] = molecular target: T1, Alpha-1A adrenergic receptor (Homo sapiens) (UniProt P35348); experiment: Antagonist activity at recombinant human alpha1a adrenergic receptor expressed in human Chem1 cell membrane assessed as reduction in ephinephrine-induced calcium mobilization at 1 uM by fluoforte dye based fluorescence assay relative to ephinephrine; format: functional
T1 sequence (whole entry): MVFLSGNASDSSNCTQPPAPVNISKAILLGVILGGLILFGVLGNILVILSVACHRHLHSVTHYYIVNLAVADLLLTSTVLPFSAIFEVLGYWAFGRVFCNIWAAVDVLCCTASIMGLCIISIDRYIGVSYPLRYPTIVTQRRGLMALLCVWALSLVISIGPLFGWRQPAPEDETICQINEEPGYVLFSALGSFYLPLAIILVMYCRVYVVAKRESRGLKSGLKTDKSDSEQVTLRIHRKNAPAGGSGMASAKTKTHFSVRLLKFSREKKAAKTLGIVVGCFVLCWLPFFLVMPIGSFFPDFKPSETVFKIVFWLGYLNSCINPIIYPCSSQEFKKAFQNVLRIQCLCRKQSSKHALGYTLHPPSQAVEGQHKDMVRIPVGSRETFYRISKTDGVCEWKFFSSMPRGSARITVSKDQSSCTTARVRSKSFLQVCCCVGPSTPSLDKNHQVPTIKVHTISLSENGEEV
Method in brief: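 α1A-adrenergic receptor-expressing Chem-1 cells, 4 x 10^4/well overnight, loaded with FluoForte calcium dye 45 min at 37 °C then 15 min at room temperature. Compounds at 1 μM; epinephrine 20 μM added at 10 s; tamsulosin 100 nM and 1 μM as reference. Fluorescence (ex 490/em 525 nm) read for 180 s as RFU.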

[16] = molecular target: T2, Androgen receptor (Homo sapiens) (UniProt P10275); experiment: Antagonist activity at AR (unknown origin) expressed in African green monkey COS7 cells at 7.5 uM after 24 hrs by dual luciferase reporter gene assay; format: cell-based
T2 sequence (whole entry): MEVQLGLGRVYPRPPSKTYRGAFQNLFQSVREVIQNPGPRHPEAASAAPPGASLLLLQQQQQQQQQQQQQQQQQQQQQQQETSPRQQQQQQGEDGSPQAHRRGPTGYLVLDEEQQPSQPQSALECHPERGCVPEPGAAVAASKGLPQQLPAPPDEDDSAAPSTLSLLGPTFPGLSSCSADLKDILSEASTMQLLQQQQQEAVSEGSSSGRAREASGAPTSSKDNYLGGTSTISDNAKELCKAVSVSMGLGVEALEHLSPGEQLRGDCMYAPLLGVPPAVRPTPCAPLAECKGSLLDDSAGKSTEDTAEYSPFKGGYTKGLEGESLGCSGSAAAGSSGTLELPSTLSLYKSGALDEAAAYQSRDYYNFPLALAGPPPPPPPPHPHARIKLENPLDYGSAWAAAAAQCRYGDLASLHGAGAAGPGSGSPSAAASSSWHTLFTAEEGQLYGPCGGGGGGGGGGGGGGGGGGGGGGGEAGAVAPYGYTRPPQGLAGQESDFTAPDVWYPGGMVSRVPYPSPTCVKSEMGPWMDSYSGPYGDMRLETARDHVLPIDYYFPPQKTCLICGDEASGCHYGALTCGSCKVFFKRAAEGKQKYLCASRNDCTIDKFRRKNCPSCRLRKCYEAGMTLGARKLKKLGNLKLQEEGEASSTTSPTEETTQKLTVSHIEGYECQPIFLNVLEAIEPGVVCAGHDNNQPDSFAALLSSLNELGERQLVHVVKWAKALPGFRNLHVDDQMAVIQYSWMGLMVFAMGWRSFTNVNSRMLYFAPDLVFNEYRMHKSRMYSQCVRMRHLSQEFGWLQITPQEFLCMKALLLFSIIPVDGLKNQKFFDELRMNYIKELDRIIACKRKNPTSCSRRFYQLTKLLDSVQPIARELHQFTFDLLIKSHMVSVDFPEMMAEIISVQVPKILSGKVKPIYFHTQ
Method in brief: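 Cos7 cells (AR-negative) transiently transfected for 8 h with pARE-E1B-LUC reporter plus pCR3.1.AR expression vector. Then in complete medium, treated with compound at 7.5 μM for 24 h; bicalutamide 3 μM as positive control. Luciferase normalized to pRL-SV40 internal control, expressed as RLU relative to control = 100%.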

For `O=[N+]([O-])c1ccc(N2CCN(CCN3CCN(c4ccc([N+](=O)[O-])cc4C(F)(F)F)CC3)CC2)c(C(F)(F)F)c1`, the EC50 [1] was 72.2 µM.

`CC(C)C(=O)Nc1ccc([N+](=O)[O-])c(C(F)(F)F)c1` [FLUTAMIDE] showed an EC50 [1] of 7 µM and an Activity [2] of 58.8%.

With `O=[N+]([O-])c1ccc(N2CCN(CCCN3CCN(c4ccc([N+](=O)[O-])cc4C(F)(F)F)CC3)CC2)c(C(F)(F)F)c1` the EC50 [1] was 55.5 µM.

With `O=[N+]([O-])c1ccc(N2CCN(CCCN3CCN(c4ccc([N+](=O)[O-])cc4)CC3)CC2)cc1` the EC50 [1] was 11.8 µM, the EC50 [3] was over 80 µM and the EC50 [4] was over 80 µM. For the same compound, the Activity [2] was 29%, the Activity [5] was “Non-Toxic” and the Activity [6] was “Non-Toxic”. The Activity [7] was “Non-Toxic”, the Activity [8] was “Active” and the Activity [9] was 69.74%. For the same compound, the Activity [10] was “Active”, the Activity [11] was “Non-Toxic” and the Time [12] was 120 s.

`CNCCC(Oc1ccc(C(F)(F)F)cc1)c1ccccc1` (stereo not drawn) [FLUOXETINE] was tested, and the Activity [9] was 75.35%.

For `CN(C)CCCN1c2ccccc2CCc2ccccc21` [IMIPRAMINE], the Activity [13] was 40.39% and the Activity [14] was “Active”.

With `Fc1ccccc1N1CCN(CCCN2CCN(c3ccccc3F)CC2)CC1` the EC50 [1] was 10.4 µM, the EC50 [3] was over 80 µM and the EC50 [4] was over 80 µM. For the same compound, the Activity [2] was 37%, the Activity [5] was “Non-Toxic” and the Activity [6] was “Non-Toxic”. The Activity [7] was “Non-Toxic”, the Activity [8] was “Active” and the Activity [9] was 20.86%.

Compound `O=[N+]([O-])c1ccc(N2CCN(CCN3CCN(c4ccc([N+](=O)[O-])cc4)CC3)CC2)cc1` has an EC50 [1] of 25.2 µM.

For `Fc1ccc(N2CCN(CCN3CCN(c4ccc(F)cc4)CC3)CC2)cc1`, the EC50 [1] was 71.2 µM.

`Fc1ccc(N2CCN(CCCN3CCN(c4ccc(F)cc4)CC3)CC2)cc1` gave an EC50 [1] of 49.2 µM.

Work on `c1ccc(N2CCN(CCN3CCN(c4ccccn4)CC3)CC2)nc1` yielded an EC50 [1] of 12.4 µM, an EC50 [3] of over 80 µM and an EC50 [4] of over 80 µM. The Activity [2] was 44%, the Activity [5] was “Non-Toxic” and the Activity [6] was “Non-Toxic”. For the same compound, the Activity [7] was “Non-Toxic”, the Activity [8] was “Active” and the Activity [9] was 16.95%.

Compound `Fc1ccc(N2CCN(CCN3CCN(c4ccccc4F)CC3)CC2)cc1` has an EC50 [1] of 68 µM.

`O=[N+]([O-])c1ccc(N2CCN(CCN3CCN(c4ccc(F)cc4)CC3)CC2)cc1` gave an EC50 [1] of 77.9 µM.

For `COc1ccccc1N1CCN(CCN2CCN(c3ccc(F)cc3)CC2)CC1`, the EC50 [1] was 78.7 µM.

`O=[N+]([O-])c1cc(C(F)(F)F)ccc1N1CCN(CCN2CCN(c3ccc(C(F)(F)F)cc3[N+](=O)[O-])CC2)CC1` gave an EC50 [1] of 63.2 µM.

With `COc1ccccc1N1CCN(CCN2CCN(c3ccc([N+](=O)[O-])cc3)CC2)CC1` the EC50 [1] was 46.5 µM.

Work on `Fc1ccccc1N1CCN(CCN2CCN(c3ccccc3F)CC2)CC1` yielded an EC50 [1] of 40 µM.

`CCOc1ccccc1OCCN[C@H](C)Cc1ccc(OC)c(S(N)(=O)=O)c1` gave a fold change (FC) [15] of 1.6.

`COc1ccccc1N1CCN(CCN2CCN(c3ccccc3OC)CC2)CC1` gave an EC50 [1] of 40 µM.

`O=[N+]([O-])c1cc(C(F)(F)F)ccc1N1CCN(CCCN2CCN(c3ccc(C(F)(F)F)cc3[N+](=O)[O-])CC2)CC1` was tested, and the EC50 [1] was 12.2 µM, the Activity [16] was “Active” and the EC50 [3] was over 80 µM. For the same compound, the EC50 [4] was 76.5 µM, the Activity [2] was 51.7% and the Activity [5] was “Non-Toxic”. For the same compound, the Activity [6] was “Non-Toxic”, the Activity [7] was “Non-Toxic” and the Activity [8] was “Active”. The Activity [9] was 25.71%.
